Assay [1] deals with Mitogen-activated protein kinase 14 (Homo sapiens, UniProt Q16539). Briefly: Inhibition of human p38alpha after 60 mins. In outline:
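Radiometric kinase assay measuring incorporation of γ-32P-ATP into biotinylated peptide substrate by human p38α (5 nM). 60 min at 30 °C, phosphoric acid stop, streptavidin capture, scintillation counting; background-subtracted IC50 versus no-inhibitor controls.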

The test system of assay [2] is Blood. Briefly: Inhibition of LPS-induced TNFalpha production in human diluted whole blood at 1 uM after 2 hrs by ELISA. Format: functional. Background: In an ELISA, binding on a coated surface is turned into a signal by an enzyme label.
Assay [3] deals with Blood. Briefly: Inhibition of LPS-induced TNFalpha production in human diluted whole blood after 2 hrs by ELISA. Format: functional, tissue-based.
Assay [4] has as its system Blood. Description: Inhibition of LPS-induced TNFalpha production in human diluted whole blood at 0.3 uM after 2 hrs by ELISA. Format: functional.

Mitogen-activated protein kinase 14, sequence (Q16539 whole entry): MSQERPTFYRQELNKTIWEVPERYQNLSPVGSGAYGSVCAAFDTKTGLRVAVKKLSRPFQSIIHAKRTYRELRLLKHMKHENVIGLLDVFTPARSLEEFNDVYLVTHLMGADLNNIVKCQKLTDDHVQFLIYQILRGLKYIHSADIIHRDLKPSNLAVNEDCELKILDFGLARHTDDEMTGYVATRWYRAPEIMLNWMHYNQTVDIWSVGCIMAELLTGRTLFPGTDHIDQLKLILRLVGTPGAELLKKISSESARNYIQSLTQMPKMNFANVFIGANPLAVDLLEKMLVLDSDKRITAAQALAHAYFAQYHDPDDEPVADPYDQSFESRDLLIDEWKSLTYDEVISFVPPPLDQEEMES

As to `CN(C)C(=O)C(=O)c1ccc2c(c1)C=C(C(=O)N1CCC(Cc3ccc(F)cc3)CC1)C(C(F)(F)F)O2` (centres undefined), the IC50 in assay [1] was more than 10 µM. `COc1ccc(C(=O)C(=O)N(C)C)cc1C(=O)N1CCC(Cc2ccc(F)cc2)CC1` returned an inhibition at 1 µM with Blood [2] of 17%. In addition, the IC50 in assay [1] came to 0.945 µM. As for `COc1cc2occ(C(=O)C(=O)N(C)C)c2cc1C(=O)N1CCC(Cc2ccc(F)cc2)CC1`, in the assay on Blood [2], 1 µM produced 10% inhibition. Also, the IC50 in assay [1] stood at 0.6 µM.

For the molecule `COc1nc2[nH]cc(C(=O)C(=O)N(C)C)c2cc1C(=O)N1CCC(Cc2ccc(F)cc2)CC1`, the figures for the IC50 (in the assay with Blood [3]; in assay [1]) were 0.048 µM and 0.06 µM, respectively. The like results for `CN(C)C(=O)C(=O)c1c[nH]c2cc(Cl)c(C(=O)N3CCC(Cc4ccc(F)cc4)CC3)cc12` were, in that order, 0.1 µM and 0.018 µM. For `CN(C)C(=O)C(=O)c1nn(C)c2cc(Cl)c(C(=O)N3CCC(Cc4ccc(F)cc4)CC3)cc12`, in the assay with Blood [4], the inhibition at 0.3 µM was found to be 26%. The molecule further returned an IC50 in assay [1] of 0.1 µM. Take `Cc1[nH]c2ccc(C(=O)C(=O)N(C)C)cc2c1C(=O)N1CCC(Cc2ccc(F)cc2)CC1`: inhibition in assay [1] was half-maximal at 0.09 µM (IC50). In other words, the double-digit nanomolar range. For the molecule `COc1cc2[nH]cc(C(=O)C(=O)N(C)C)c2cc1C(=O)N1CCC(Cc2ccc(F)cc2)CC1`, the values for the IC50 (in the assay with Blood [3]; in assay [1]) were 0.03 µM and 0.01 µM, respectively.

In general, IC50 refers to the concentration needed to halve the response being measured. A high value points to a need for much substance. What is called inhibition is the drop in the measured response relative to a control, in per cent. A high value points to strong suppression.

These data come from ChEMBL document CHEMBL1158523, “Piperidine-based heterocyclic oxalyl amides as potent p38 alpha MAP kinase inhibitors” (Bioorg Med Chem Lett, 2010).
